Measured values published in ChEMBL document CHEMBL4265907, “Design, synthesis and pharmacological evaluation of N4,N6-disubstituted pyrimidine-4,6-diamine derivatives as potent EGFR inhibitors in non-small cell lung cancer” (Eur J Med Chem, 2018).
Activity calls are given as the source filed them. No cut-off for these calls is given here.

How the values were obtained:
NCI-H3255 [1] = assay: Induction of apoptosis in human H3255 cells assessed as late apoptotic cells at 250 nM after 48 hrs by Annexin V-FITC/PI staining based flow cytometry (reference value: 1.77%); type: functional
[2] = target: T1, Epidermal growth factor receptor (Homo sapiens, UniProt P00533); assay: Inhibition of EGFR in human H3255 cells assessed as decrease in EGF-induced ERK1/2 phosphorylation by Western blot method; type: cell-based
T1 sequence (P00533 whole entry): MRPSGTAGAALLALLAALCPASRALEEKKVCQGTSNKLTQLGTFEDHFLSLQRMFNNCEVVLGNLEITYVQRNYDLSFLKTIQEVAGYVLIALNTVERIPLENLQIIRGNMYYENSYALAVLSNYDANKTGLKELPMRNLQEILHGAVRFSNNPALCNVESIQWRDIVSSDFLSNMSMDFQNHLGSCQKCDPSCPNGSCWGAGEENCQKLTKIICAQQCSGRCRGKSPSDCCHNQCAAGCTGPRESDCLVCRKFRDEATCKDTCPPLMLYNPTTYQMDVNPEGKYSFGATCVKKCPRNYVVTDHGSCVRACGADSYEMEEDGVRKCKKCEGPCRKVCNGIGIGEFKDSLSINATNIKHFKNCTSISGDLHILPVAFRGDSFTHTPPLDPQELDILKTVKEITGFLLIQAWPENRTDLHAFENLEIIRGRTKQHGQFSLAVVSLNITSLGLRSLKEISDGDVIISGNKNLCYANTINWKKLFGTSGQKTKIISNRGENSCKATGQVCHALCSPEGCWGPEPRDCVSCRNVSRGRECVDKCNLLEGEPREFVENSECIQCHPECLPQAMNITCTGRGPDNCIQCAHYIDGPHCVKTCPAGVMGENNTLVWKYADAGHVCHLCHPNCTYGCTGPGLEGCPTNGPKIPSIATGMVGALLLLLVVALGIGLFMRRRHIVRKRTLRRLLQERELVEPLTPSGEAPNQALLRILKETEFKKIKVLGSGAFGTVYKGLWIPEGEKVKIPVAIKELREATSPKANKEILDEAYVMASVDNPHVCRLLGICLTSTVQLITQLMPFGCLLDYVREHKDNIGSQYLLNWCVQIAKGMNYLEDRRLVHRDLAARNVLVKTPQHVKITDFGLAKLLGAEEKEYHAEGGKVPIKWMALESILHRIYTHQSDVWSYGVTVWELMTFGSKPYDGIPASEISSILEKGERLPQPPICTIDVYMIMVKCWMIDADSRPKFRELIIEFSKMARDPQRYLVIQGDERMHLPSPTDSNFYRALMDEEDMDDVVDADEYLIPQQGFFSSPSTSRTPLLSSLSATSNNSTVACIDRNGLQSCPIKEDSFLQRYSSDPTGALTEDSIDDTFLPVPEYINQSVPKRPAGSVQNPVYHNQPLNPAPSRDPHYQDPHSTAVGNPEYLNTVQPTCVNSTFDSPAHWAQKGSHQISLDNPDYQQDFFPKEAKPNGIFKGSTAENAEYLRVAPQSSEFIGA
Outline: (§1)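 Cell lysates prepared in protein lysis buffer and cleared at 12,000 g for 10 min at 4 °C. 50 μg protein per lane was run on a gel, transferred to PVDF and immunoblotted, with GAPDH as the loading control.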

[3] = target: T1, Epidermal growth factor receptor; assay: Inhibition of EGFR in human H1975 cells assessed as decrease in EGF-induced ERK1/2 phosphorylation by Western blot method; type: cell-based; outline: as §1
[4] = target: T1, Epidermal growth factor receptor; assay: Inhibition of EGFR in human H1975 cells assessed as decrease in EGF-induced AKT phosphorylation by Western blot method; type: cell-based; outline: as §1
[5] = target: T1, Epidermal growth factor receptor; assay: Inhibition of EGF-induced EGFR autophosphorylation at Y1068 residues in human H1975 cells by Western blot method; type: cell-based; outline: as §1
[6] = target: T1, Epidermal growth factor receptor; assay: Inhibition of EGFR in human HCC827 cells assessed as decrease in EGF-induced AKT phosphorylation by Western blot method; type: cell-based; outline: as §1
NCI-H3255 [7] = assay: Induction of apoptosis in human H3255 cells assessed as early apoptotic cells at 1000 nM after 48 hrs by Annexin V-FITC/PI staining based flow cytometry (reference value: 3.22%); type: functional
A-431 [8] = assay: Induction of apoptosis in human A431 cells assessed as early apoptotic cells at 500 nM after 48 hrs by Annexin V-FITC/PI staining based flow cytometry (reference value: 3.40%); type: functional
A-431 [9] = assay: Induction of apoptosis in human A431 cells assessed as late apoptotic cells at 1000 nM after 48 hrs by Annexin V-FITC/PI staining based flow cytometry (reference value: 2.11%); type: functional
HCC827 [10] = assay: Induction of apoptosis in human HCC827 cells assessed as viable cells at 250 nM after 48 hrs by Annexin V-FITC/PI staining based flow cytometry (reference value: 94.6%); type: functional; conditions: HCC827, 48 h, read-out: Activity
HCC827 [11] = assay: Induction of apoptosis in human HCC827 cells assessed as late apoptotic cells at 250 nM after 48 hrs by Annexin V-FITC/PI staining based flow cytometry (reference value: 1.15%); type: functional
HCC827 [12] = assay: Induction of apoptosis in human HCC827 cells assessed as viable cells at 1000 nM after 48 hrs by Annexin V-FITC/PI staining based flow cytometry (reference value: 94.6%); type: functional; conditions: HCC827, 48 h, read-out: Activity
HCC827 [13] = assay: Induction of apoptosis in human HCC827 cells assessed as late apoptotic cells at 1000 nM after 48 hrs by Annexin V-FITC/PI staining based flow cytometry (reference value: 1.15%); type: functional
HCC827 [14] = assay: Induction of apoptosis in human HCC827 cells assessed as necrotic cells at 1000 nM after 48 hrs by Annexin V-FITC/PI staining based flow cytometry (reference value: 1.41%); type: functional
NCI-H1975 [15] = assay: Induction of apoptosis in human NCI-H1975 cells assessed as early apoptotic cells at 250 nM after 48 hrs by Annexin V-FITC/PI staining based flow cytometry (reference value: 2.07%); type: functional
NCI-H1975 [16] = assay: Induction of apoptosis in human NCI-H1975 cells assessed as necrotic cells at 500 nM after 48 hrs by Annexin V-FITC/PI staining based flow cytometry (reference value: 2.31%); type: functional
NCI-H1975 [17] = assay: Induction of apoptosis in human NCI-H1975 cells assessed as late apoptotic cells at 1000 nM after 48 hrs by Annexin V-FITC/PI staining based flow cytometry (reference value: 1.91%); type: functional
NCI-H1975 [18] = assay: Induction of apoptosis in human NCI-H1975 cells assessed as necrotic cells at 1000 nM after 48 hrs by Annexin V-FITC/PI staining based flow cytometry (reference value: 2.31%); type: functional
NCI-H1975 [19] = assay: Cell cycle arrest in human NCI-H1975 cells assessed as accumulation at G2/M phase after 24 hrs by propidium iodide staining based flow cytometry; type: functional
Outline: (§2)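 NCI-H1975 cells (2×10^5) seeded in 6-well plates overnight, then treated 24 h at 50, 100, 250 or 500 nM; 1‰ DMSO medium as control. Cells harvested, washed in cold PBS, fixed in 70% cold ethanol at −20 °C overnight, stained with PI/RNase buffer and analysed by flow cytometry. n=3.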

NCI-H1975 [20] = assay: Cell cycle arrest in human NCI-H1975 cells assessed as accumulation at G2/M phase at 100 to 500 nM after 24 hrs by propidium iodide staining based flow cytometry; type: functional; outline: as §2
[21] = Cmax in Sprague-Dawley rat at 30 mg/kg, po by UPLC-MS/MS analysis; type: ADME, organism-based; design: dose 30 mg/kg, route oral; conditions: in vivo
Outline: (§3)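 Four female and four male Sprague-Dawley rats, 200-220 g, fasted 12 h, then given a single oral dose of 30 mg/kg as a 0.5% CMC-Na suspension. Blood sampled at 0.083, 0.25, 0.5, 1, 2, 4, 8 and 24 h, plasma separated by centrifugation at 4000 r/min for 10 min, and analysed by UPLC–MS/MS. Parameters reported as mean ± SD, n=6.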

[22] = MRT (0 to t) in Sprague-Dawley rat at 30 mg/kg, po by UPLC-MS/MS analysis; type: ADME, organism-based; conditions: in vivo
Outline: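 Male and female Sprague-Dawley rats (200–220 g) were fasted 12 h and given a single oral dose of 30 mg/kg as a 0.5% CMC-Na suspension. Blood was sampled at 0.083, 0.25, 0.5, 1, 2, 4, 8 and 24 h and centrifuged at 4000 r/min for 10 min. Plasma was quantified by UPLC–MS/MS.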

[23] = AUC (0 to infinity) in Sprague-Dawley rat at 30 mg/kg, po by UPLC-MS/MS analysis; type: ADME, organism-based; design: dose 30 mg/kg, route oral, time infinity; conditions: in vivo; outline: as §3
Mus musculus = assay: Toxicity in BALB/C nude mouse xenografted with human PC9 cells at 15 to 30 mg/kg, ip qd administered for 19 days measured for 23 days; type: organism-based; conditions: in vivo, 552 h
Outline: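 Six-week-old BALB/C-nu mice were injected subcutaneously in the right flank with about 2×10^6 PC-9 cells. At a tumour size of ~0.2-0.4 cm³ they were randomised, 5 mice/group. Drug was given in DMSO:Span-80:ddH₂O 2:1:50, ip, daily at 15 or 30 mg/kg for 19 days; vehicle group included. Tumour volume = (W²×L)/2.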

PC-9 = assay: Antitumor activity against human PC9 cells xenografted in BALB/C nude mouse assessed as decrease in tumor volume at 15 to 30 mg/kg, ip qd administered for 19 days measured for 23 days; type: functional, organism-based
Outline: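 Six-week-old BALB/C-nu mice given 2×10^6 PC-9 cells subcutaneously in the right flank. At tumour size ~0.2-0.4 cm³, randomised, 5 mice/group. Dosed ip daily for 19 days at 15 or 30 mg/kg, vehicle DMSO:Span-80:ddH₂O = 2:1:50; vehicle-treated control group. Tumour volume = (W²×L)/2. Tumours weighed.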

With `COc1cccc(Nc2cc(Nc3cc(OC)ccc3OC)ncn2)c1` the Activity (NCI-H3255 [1]) was 3.24%, the inhibition [2] was “Dose-dependent effect” and the inhibition [3] was “Dose-dependent effect”. For the same molecule, the inhibition [4] was “Dose-dependent effect”, the inhibition [5] was “Dose-dependent effect” and the inhibition [6] was “Dose-dependent effect”. The Activity (NCI-H3255 [7]) was 17.6%, the Activity (A-431 [8]) was 15.1% and the Activity (A-431 [9]) was 13%. It also gave a viability at 0.25 µM (HCC827 [10]) of 61.9%, an Activity (HCC827 [11]) of 10.2% and a viability at 1 µM (HCC827 [12]) of 53.4%. The Activity (HCC827 [13]) was 14.4%, the Activity (HCC827 [14]) was 12.6% and the Activity (NCI-H1975 [15]) was 22.6%. For the same molecule, the Activity (NCI-H1975 [16]) was 6.93%, the Activity (NCI-H1975 [17]) was 18.2% and the Activity (NCI-H1975 [18]) was 7.56%. For the same molecule, the Activity (NCI-H1975 [19]) was “Dose-dependent effect”, the Activity (NCI-H1975 [20]) was “Active” and the Cmax [21] was 1060 ng/mL. For the same molecule, the MRT last [22] was 6.66 h, the AUC(0-inf) [23] was 5820 ng·h/mL and the Activity (Mus musculus) was “Non-Toxic”. The Activity (PC-9) was “Active”.
